Ecoli WT expand = growth inhibitors of wild-type E. coli, primary screen, strain BW25113, expanded library, OD600. OD600 absorbance. growth inhibition, % at 100 µM. 98,000 compounds, 0.15% hits;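 active means growth inhibition above about 50% at one test dose, limit read from the data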;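 further: growth measured after 20 h incubation at 37 °C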
PLAP act = PLAP enzyme activators, biochemical, luminescence, HTS; 96,000 compounds, 1.2% hits; purified PLAP enzyme, luminescent substrate read-out; active compounds read high; activation fold at 20 µM; Alkaline phosphatase, placental type (Homo sapiens), P05187; in the data active means activation fold above about 2
Target sequence (P05187 whole entry, looked up): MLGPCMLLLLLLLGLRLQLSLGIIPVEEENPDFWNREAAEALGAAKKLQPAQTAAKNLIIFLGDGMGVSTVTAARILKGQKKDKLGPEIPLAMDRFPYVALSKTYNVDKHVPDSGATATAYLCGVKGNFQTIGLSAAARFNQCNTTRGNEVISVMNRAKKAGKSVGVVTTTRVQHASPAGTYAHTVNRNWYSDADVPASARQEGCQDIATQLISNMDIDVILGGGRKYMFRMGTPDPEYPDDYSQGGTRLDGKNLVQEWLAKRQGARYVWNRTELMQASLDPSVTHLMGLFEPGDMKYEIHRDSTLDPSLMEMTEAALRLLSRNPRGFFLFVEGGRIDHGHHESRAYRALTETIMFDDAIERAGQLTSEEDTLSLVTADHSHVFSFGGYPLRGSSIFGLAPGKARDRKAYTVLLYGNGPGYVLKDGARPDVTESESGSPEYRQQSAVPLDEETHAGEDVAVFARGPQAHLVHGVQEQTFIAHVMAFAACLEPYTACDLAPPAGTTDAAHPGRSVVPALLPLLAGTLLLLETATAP
HePTP inh = inhibitors of human HePTP phosphatase, primary screen, biochemical, absorbance, leukemia target. recombinant HePTP phosphatase activity, OD absorbance. inhibition, % at 20 µM. AID 521, 2006. 110,000 compounds, 0.64% hits; in the data active means inhibition above about 50%
Ecoli tolC = growth inhibitors of E. coli tolC mutant, primary screen, strain BW25113 ΔtolC::kan, 384-well. OD615. 65,000 compounds, 2.2% hits. growth inhibition, % at 10 µM (by protocol);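 active means growth inhibition at or above a cutoff equal to the mean over every tested compound plus 3 SD, cut at about 60% in these data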;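 further: growth measured after 20 h incubation at 37 °C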
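Test system: E. coli BW25113 ΔtolC::kan bacteria; incubation: 37 °C, 20 h exposure; medium: LB broth supplemented with 50 µg/mL kanamycin; read-out basis: percent growth inhibition; signal: A615 absorbance measurement; compound: 10 µM final, single dose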
PostGolgi yeast = phenotypic screen on post-Golgi transport, primary screen; AID 739, 2007; inhibition, % at 10 µM; post-Golgi transport phenotypic cell assay; 98,000 compounds, 0.9% hits;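 further: yeast cells grown in 1536-well plates; yeast grown about 18 h at 30C before absorbance read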
PostGolgi ctrl = growth inhibition of yeast control strain, primary screen, counter-screen for post-Golgi transport modulator project. efflux-deficient yeast background strain, growth absorbance A615, 16 h. inhibition, % at 10 µM. 98,000 compounds, 5% hits. AID 738, 2007
Hits are given with their value; 0 = inactive; - = no result shown. Rows were chosen to be rich in hits. Some 5.4% of all compounds tested hit in one or more screens of this group. Unless noted, no stated cut-off is given here; in the data, active means inhibition above about 30%; inactive means the rest.

SMILES	Ecoli WT expand	PLAP act	HePTP inh	Ecoli tolC	PostGolgi yeast	PostGolgi ctrl
COc1cc(-n2nnnc2SCC(=O)N2CCN(c3ccc(F)cc3)CC2)c(OC)cc1Cl	0	0	0	0	0	38
Cc1ccc(NC(=O)C2CC(=O)N(c3ccc4c5c(cccc35)CC4)C2)cc1 (stereo unspecified)	0	0	-	-	0	31
COCCOC(=O)C1=C(C)NC2=C(C(=O)CCC2)C1c1cc2c(cc1Br)OCO2 (stereo unspecified)	0	0	0	0	0	0
CCN(CC)CCOc1c(Br)ccc2c1sc1nc3n(c(=O)c12)CCC3	0	0	0	0	0	0
Cc1ccc(C)c(N2CCN(C(=O)CCCOc3cc(=O)n(C)c4ccccc34)CC2)c1	0	0	0	0	0	0
COc1ccc(OC)c(NC(=O)C2CC2(c2cccc(C)c2)c2cccc(C)c2)c1 (stereo unspecified)	-	-	0	-	-	-
Nc1ncncc1-c1ccc([N+](=O)[O-])cc1	78	0	-	-	0	0
C/C(=N\NC(=O)c1c[nH]c2ccccc12)c1ccco1	0	2.3	0	-	0	0
CCOC(=O)c1c(NC(=O)CN(CC)CC)sc2c1CCN(C(=O)OCC)C2	0	0	0	0	0	0
O=S(=O)(NCCSc1ccc(Cl)cc1)c1ccc(F)cc1	0	0	-	-	0	0
Cc1cc(C)c(C)c(S(=O)(=O)N2C(=S)NC(=O)C2C(C)C)c1C (stereo unspecified)	0	0	-	-	0	43.9
COc1cccc(NC(=O)/C=C/c2cccc([N+](=O)[O-])c2)c1	-	-	0	-	-	-
COc1ccc(CCNc2ncnc3c2oc2ccccc23)cc1OC	0	0	0	0	0	0
COc1ccc2cc3cc(C(=O)NCC4COc5ccccc5O4)oc3nc2c1 (stereo unspecified)	0	0	0	0	0	0
c1ccc(C2=Nc3ccccc3NC(c3ccccc3)C2)cc1 (stereo unspecified)	0	0	0	-	0	36
O=C(c1ccccc1)c1sc(N2CCCCCC2)nc1-c1ccccc1	0	0	-	-	0	33
CC(=O)c1ccc2c3c([nH]c2c1)CCCC3	-	-	0	-	-	-
O=S(=O)(N/N=C\C=C\c1ccccc1)c1ccc(Cl)cc1	0	0	-	-	0	0
Cc1cccc(N2CCN(C(=O)Cc3cn(C)c4ccccc34)CC2)c1C	0	0	-	-	0	43
CCc1nc(SCC(=O)NNC(=O)C2CCCCC2)c2ccccc2n1	0	0	-	-	0	0
COc1cccc(CNC(=O)CSCc2cnn(-c3ccccc3)c2-n2cccc2)c1OC	0	2.6	-	-	0	0
O=C(N/C(=C/c1ccc(Br)cc1)c1nc2ccccc2[nH]1)c1ccccc1	-	-	0	-	-	-
Cc1cc2cc(CCNC(=O)c3ccc(Br)o3)c(=O)[nH]c2cc1C	0	0	0	0	0	102
O=C(c1ccco1)n1nc(NCc2ccccc2)nc1NCc1ccccc1	0	0	0	0	0	79
CC(C)(C)Nc1cccccc1=O	0	0	0	0	0	0
SMILES	Ecoli WT expand	PLAP act	HePTP inh	Ecoli tolC	PostGolgi yeast	PostGolgi ctrl
Cc1ccc2nsnc2c1NC(=O)c1ccc(Br)o1	-	-	0	-	-	-
Nc1cccc2nc3ccccc3cc12	57	0	-	-	0	0
Cc1cccc(CN2CCN(CC(=O)NCCCN3CCN(c4ccc(F)cc4)CC3)C2=O)c1	0	0	-	-	0	0
Cc1ccccc1OCC(O)Cn1c2ccccc2c2ccccc21 (stereo unspecified)	0	0	-	-	0	38
Cc1cccn2cc(CNS(=O)(=O)c3cccc(F)c3)nc12	0	2.3	-	-	0	0
Cc1ccc(Nc2cc(C)nc(-c3ccccc3O)n2)cc1	0	0	-	-	0	40
Fc1ccccc1CSc1nnc(-c2cnccn2)n1Cc1ccco1	0	-	0	0	0	0
Oc1ccc(Nc2nc(-c3ccc(Br)cc3)cs2)cc1	-	-	0	-	-	-
COc1ccc(OC)c(NC(=O)COC(=O)c2c3c(nc4ccccc24)CCCC3)c1	0	0	-	-	0	0
COc1ccc(NS(=O)(=O)c2cc(C)ccc2NC(=O)c2cc(C)oc2C)cc1	0	0	0	87	0	0
O=[N+]([O-])c1nn(-c2ccc3c(c2)OCCO3)n(O)c1=NCc1ccccc1Cl	0	0	-	-	0	44
CCc1ccccc1NC(=O)NC1CCCCC1	0	0	-	-	0	0
Cc1cc(C)nc(SCC(=O)Nc2ccc(N3CCOCC3)c(Cl)c2)n1	0	0	0	0	0	0
COc1ccc2nc3oc(C(=O)N4CCN(c5cccc(Cl)c5)CC4)cc3cc2c1	0	0	0	0	0	35
